# From ChEMBL document CHEMBL3826876, “Toward the Development of Specific G-Quadruplex Binders: Synthesis, Biophysical, and Biological Studies of New Hydrazone Derivatives” (J Med Chem, 2016)
# Active and inactive are the calls of the source. No cut-off for these calls is given here.
# What was measured:
# [1] = Cytotoxicity against human HCT116 cells assessed as cell killing after 1 hr by MTT assay; format: functional, cell-based; conditions: HCT-116, 1 h
# Outline: (§1)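 U2OS and HCT116 in DMEM with 10% FBS, 1% L-glutamine, seeded at 40000 cells/ml; 24 h later exposed for 1 h or 24 h, then drug-free medium 1-2 days. MTT 1 h at 37 °C, DMSO solubilisation, absorbance 595 nm. IC50 by linear regression; two independent experiments in triplicate, mean ± SE.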
# [2] = Cytotoxicity against human HCT116 cells assessed as cell killing after 24 hrs by MTT assay; format: functional, cell-based; conditions: HCT-116, 24 h; outline: as §1
# [3] = tested on: U2OS; assay: Stabilization of nuclear G-quadruplex DNA in human U2OS cells at 2 to 10 uM after 24 hrs by DAPI staining based immunofluorescence assay; format: cell-based
# Outline: (§2)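 U2OS seeded at 100000 cells/ml, treated 24 h after seeding for 24 h; fixed methanol:acetic acid 3:1, 0.1% Triton X-100, 2% milk block. Stained with in-house His-purified BG4, anti-FLAG, Alexa 488 anti-rabbit; nuclei DAPI. Per-cell signal as corrected total cell fluorescence; Student's t test.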
# [4] = tested on: U2OS; assay: Cytotoxicity against human U2OS cells assessed as cell killing after 24 hrs by MTT assay; format: functional, cell-based; outline: as §1
# [5] = tested on: U2OS; assay: Cytotoxicity against human U2OS cells assessed as cell killing after 1 hr by MTT assay; format: functional, cell-based; outline: as §1
# [6] = Binding affinity to synthetic c-MYC G-quadruplex DNA assessed as change in melting temperature at 4 mol equiv in presence of 20 mM KCl buffer by circular dichroism spectroscopic analysis
# [7] = Binding affinity to synthetic self-complementary DNA 12-mer duplex assessed as change in melting temperature at 4 mol equiv in presence of 100 mM KCl buffer by circular dichroism spectroscopic analysis
# Outline: (§3)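 CD melting, 20-100 °C at 1 °C/min, signal at 264 (parallel), 290 (antiparallel) or 280 nm (duplex). G4 DNA 10 µM or duplex 15 µM, folded by heating at 90 °C 5 min and slow cooling, in 10 mM potassium phosphate (c-kit1, Tel23, Tel26) or lithium phosphate (Tel23-p, ds12) pH 7.0 with 100 mM KCl. Ligand 4 equiv; Tm by curve fit, ΔTm vs DNA alone; duplicate average.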
# [8] = species on record: Homo sapiens; assay: Binding affinity to human 5'-FAM/3'-TAMRA labeled telomere 21 G-quadruplex DNA assessed as increase in melting temperature by FRET assay
# Outline: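 FRET melting screen in 60 mM potassium cacodylate pH 7.4, labelled probe 400 nM annealed at 85 °C for 10 min; ligands at various concentrations up to 20 µM, diluted from 10 mM DMSO stock via 10 mM HCl. Excitation 450-495 nm, emission 515-545 nm, 30-100 °C in 0.5 °C steps with 30 s hold; ΔTm by curve fitting, triplicate.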
# [9] = Effect on synthetic c-MYC G-quadruplex DNA topology at 4 mol equiv by circular dichroism spectroscopic analysis
# Outline: (§4)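 CD spectra at 20 °C, 230-360 nm, 3 scans averaged, baseline subtracted; 10 µM G4 or 15 µM duplex in potassium- or lithium-phosphate pH 7.0 buffers with 100 mM KCl (c-kit2, c-myc: 5 mM potassium phosphate, 20 mM KCl); ligand 4 molar equiv added to folded DNA from 6 mM DMSO stock.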
# [10] = Binding affinity to synthetic telomere 23 parallel G-quadruplex DNA assessed as change in melting temperature at 4 mol equiv in presence of 100 mM KCl buffer by circular dichroism spectroscopic analysis; outline: as §3
# [11] = Effect on synthetic telomere 23 parallel G-quadruplex DNA topology at 4 mol equiv by circular dichroism spectroscopic analysis; outline: as §4
# [12] = Effect on synthetic c-KIT1 G-quadruplex DNA topology at 4 mol equiv by circular dichroism spectroscopic analysis; outline: as §4
# [13] = Effect on synthetic telomere 23 G-quadruplex DNA topology at 4 mol equiv by circular dichroism spectroscopic analysis; outline: as §4
# [14] = Effect on synthetic c-KIT2 G-quadruplex DNA topology at 4 mol equiv by circular dichroism spectroscopic analysis; outline: as §4
# [15] = Binding affinity to synthetic c-KIT2 G-quadruplex DNA assessed as change in melting temperature at 4 mol equiv in presence of 20 mM KCl buffer by circular dichroism spectroscopic analysis
# Outline: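 CD melting as for other targets (20-100 °C, 1 °C/min, 10 µM folded G4, ligand 4 equiv), but in 5 mM potassium phosphate with 20 mM KCl; c-kit2 read at 264 nm as parallel G4. ΔTm from fitted Tm, duplicate average.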
# [16] = Binding affinity to synthetic c-KIT1 G-quadruplex DNA assessed as change in melting temperature at 4 mol equiv in presence of 100 mM KCl buffer by circular dichroism spectroscopic analysis; outline: as §3
# [17] = Effect on synthetic telomere 26 G-quadruplex DNA topology at 4 mol equiv by circular dichroism spectroscopic analysis; outline: as §4
# [18] = Binding affinity to synthetic telomere 26 G-quadruplex DNA assessed as change in melting temperature at 4 mol equiv in presence of 100 mM KCl buffer by circular dichroism spectroscopic analysis; outline: as §3
# [19] = Binding affinity to synthetic telomere 23 G-quadruplex DNA assessed as change in melting temperature at 4 mol equiv in presence of 100 mM KCl buffer by circular dichroism spectroscopic analysis; outline: as §3
# [20] = tested on: U2OS; assay: Stabilization of nuclear G-quadruplex DNA in human U2OS cells at 10 uM after 24 hrs by DAPI staining based immunofluorescence assay; format: cell-based; outline: as §2
# [21] = Effect on synthetic self-complementary DNA 12-mer duplex topology at 4 mol equiv in presence of K+ ions by circular dichroism spectroscopic analysis; outline: as §4
smiles,measurement,setting,value
O=Cc1c(-c2ccccc2)nc2n1ccc1nc(-c3ccccc3)c(C=O)n12,IC50,[1],16.8 µM
same,IC50,[2],4.06 µM
same,Activity,[3],inactive
same,IC50,[4],9.16 µM
same,IC50,[5],45.2 µM
N=C(N)N/N=C/c1c(-c2ccccc2)nc2ccn3c(/C=N/N=C(N)N)c(-c4ccccc4)nc3n12,ΔTm,[6],> 20 °C
same,ΔTm,[7],0.1 °C
same,Activity,[8],Active
same,Activity,[9],inactive
same,ΔTm,[10],> 20 °C
same,Activity,[11],inactive
same,Activity,[12],inactive
same,Activity,[13],inactive
same,Activity,[14],inactive
same,ΔTm,[15],> 20 °C
same,ΔTm,[16],> 15 °C
same,Activity,[17],inactive
same,ΔTm,[18],-4.5 °C
same,ΔTm,[19],-10 °C
same,Activity,[20],Active
same,Activity,[21],inactive
